Data: ChEMBL document CHEMBL4359877, “Identification of benzothiazinones containing an oxime functional moiety as new anti-tuberculosis agents” (Eur J Med Chem, 2019)
In brackets after ≈: the same amount, converted by molar mass.

What was measured:
[1] = tested on: Mycobacterium tuberculosis; assay: Antimycobacterial activity against Mycobacterium tuberculosis H37Rv ATCC 27294 assessed as reduction in bacterial cell growth incubated for 7 days by microplate alamar blue assay; type: functional; conditions: H37Rv ATCC 27294, 168 h
Outline: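 MABA: H37Rv or clinical MDR isolates (resistant to INH and RFP, Beijing Chest Hospital patients) grown to late log phase in 7H9 with glycerol, Tween 80 and ADC, washed, filtered and frozen. Two-fold compound dilutions with 2 × 10⁵ CFU per well, 37 °C; Alamar blue plus Tween 80 added on day 7, fluorescence (ex 530/em 590) read after 16–24 h. MIC = lowest concentration giving ≥90% fluorescence reduction versus mean of bacterium-only controls; RIF and INH as positive controls.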

[2] = Cytotoxicity against African green monkey Vero cells assessed as reduction in cell viability; type: cell-based; conditions: chlorocebus sabaeus
[3] = Acute toxicity in Sprague-Dawley rat assessed as death at 2 g/kg, po measured continuously for first 4 hrs followed by every 1 hr for next 24 hrs and subsequent 8 hrs interval for 7 days; type: organism-based; conditions: in vivo, 2000 mg/kg
Outline: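 SD rats, 180–220 g, randomised, ten per group, food withheld overnight. Single oral dose of 2 g/kg suspended in 5% CMC; controls given vehicle only. Watched continuously for 4 h, hourly for the next 24 h, then every 8 h through day 7 for deaths or changes. Read-out is survivors/total at 7 days.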

[4] = molecular target: Cytochrome P450 2C19 (Homo sapiens, UniProt P33261); assay: Inhibition of CYP2C19 (unknown origin); type: ADME
[5] = tested on: Mycobacterium tuberculosis; assay: Antimycobacterial activity against Mycobacterium tuberculosis H37Rv assessed as reduction in bacterial cell growth at 32 ug/ml by Low-oxygen recovery assay; type: functional
[6] = tested on: Mycobacterium tuberculosis; assay: Antituberculosis activity against Mycobacterium tuberculosis H37Rv infected in BALB/C mouse assessed as colony forming unit in lungs at 25 mg/kg, po administered once daily via gavage for 5 days per week for 3 weeks starting from 10 days post-infection (reference value: 6.44 +/- 0.34); type: functional
[7] = Cmax in ICR mouse at 25 mg/kg, po measured upto 24 hrs by HPLC analysis; type: ADME, organism-based; design: dose 25 mg/kg, route oral; conditions: in vivo
Outline: (§1)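 Female SPF ICR mice, 18–22 g, fasted overnight, 3 per group; single oral dose 25 mg/kg as suspension in 0.5% CMC. Jugular vein blood drawn at 0.25, 0.5, 1, 2, 4, 6, 8 and 24 h; serum deproteinised with acetonitrile, dried, redissolved and quantified by HPLC. AUC, t1/2, Cmax and Tmax taken directly from concentration–time data.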

[8] = tested on: Mycobacterium tuberculosis; assay: Antituberculosis activity against Mycobacterium tuberculosis H37Rv infected in BALB/C mouse assessed as reduction in log10CFU in lungs at 25 mg/kg, po administered once daily for 5 days per week for a total of 3 weeks started on day 10 post-infection; type: functional
[9] = Mutagenicity in Salmonella typhimurium TA100 in absence of S9 fraction by mini-Ames test; type: toxicity; conditions: salmonella enterica subsp. enterica serovar typhimurium
[10] = molecular target: Voltage-gated inwardly rectifying potassium channel KCNH2 (Homo sapiens, UniProt Q12809); assay: Inhibition of human ERG transfected in HEK293 cells by whole-cell patch clamp method; type: cell-based
[11] = Mutagenicity in Salmonella typhimurium TA100 in presence of S9 fraction by mini-Ames test; type: toxicity, subcellular; conditions: salmonella enterica subsp. enterica serovar typhimurium
[12] = molecular target: T1, CYP1A2 (Homo sapiens, UniProt P05177); assay: (§2) Inhibition of CYP1A2 (unknown origin); type: ADME
T1 sequence (P05177 whole entry): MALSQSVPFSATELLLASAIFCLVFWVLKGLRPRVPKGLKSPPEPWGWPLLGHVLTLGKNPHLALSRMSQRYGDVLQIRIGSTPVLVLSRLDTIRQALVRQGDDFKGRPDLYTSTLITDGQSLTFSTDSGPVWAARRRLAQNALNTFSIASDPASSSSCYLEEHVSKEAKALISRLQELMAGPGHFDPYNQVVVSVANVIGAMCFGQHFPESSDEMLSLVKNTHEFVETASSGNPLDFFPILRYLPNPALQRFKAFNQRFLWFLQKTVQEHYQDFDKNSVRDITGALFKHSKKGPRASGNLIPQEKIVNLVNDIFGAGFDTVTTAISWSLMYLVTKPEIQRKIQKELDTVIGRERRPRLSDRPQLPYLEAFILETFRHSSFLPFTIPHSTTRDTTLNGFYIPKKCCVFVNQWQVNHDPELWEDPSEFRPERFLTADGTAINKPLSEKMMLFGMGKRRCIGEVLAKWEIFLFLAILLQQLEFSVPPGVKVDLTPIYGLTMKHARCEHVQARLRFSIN

[13] = molecular target: CYP2D6 (Homo sapiens, UniProt P10635); assay: (§3) Inhibition of CYP2D6 (unknown origin); type: ADME
[14] = Mutagenicity in Salmonella typhimurium TA102 in presence of S9 fraction by mini-Ames test; type: toxicity, subcellular; conditions: salmonella enterica subsp. enterica serovar typhimurium
[15] = AUC (0 to infinity) in ICR mouse at 25 mg/kg, po measured upto 24 hrs by HPLC analysis; type: ADME, organism-based; design: dose 25 mg/kg, time infinity, route oral; conditions: in vivo; outline: as §1
[16] = tested on: Mycobacterium tuberculosis; assay: Antimycobacterial activity against Mycobacterium tuberculosis H37Rv assessed as reduction in bacterial cell growth by Low-oxygen recovery assay; type: functional
[17] = Half life in ICR mouse at 25 mg/kg, po measured upto 24 hrs by HPLC analysis; type: ADME, organism-based; conditions: in vivo; outline: as §1
[18] = Tmax in ICR mouse at 25 mg/kg, po measured upto 24 hrs by HPLC analysis; type: ADME, organism-based; conditions: in vivo; outline: as §1
[19] = molecular target: CYP2C9 (Homo sapiens, UniProt P11712); assay: (§4) Inhibition of CYP2C9 (unknown origin); type: ADME
[20] = molecular target: CYP3A4 (Homo sapiens, UniProt P08684); assay: (§5) Inhibition of CYP3A4 (unknown origin); type: ADME
[21] = MRT in ICR mouse at 25 mg/kg, po measured upto 24 hrs by HPLC analysis; type: ADME, organism-based; conditions: in vivo; outline: as §1
[22] = Mutagenicity in Salmonella typhimurium TA102 in absence of S9 fraction by mini-Ames test; type: toxicity; conditions: salmonella enterica subsp. enterica serovar typhimurium
[23] = Oral bioavailability in Sprague-Dawley rat at 50 mg/kg measured upto 24 hrs by HPLC analysis; type: ADME, organism-based; conditions: in vivo
Outline: (§6)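 SD rats, 180–220 g; single intravenous dose 2.5 mg/kg or oral doses of 25, 50 or 200 mg/kg, n = 6, half of each sex. Serum sampling, acetonitrile deproteinisation and HPLC quantification followed the mouse procedure. Parameters derived from concentration–time data; F% obtained from the oral and IV exposures.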

[24] = AUC (0 to infinity) in Sprague-Dawley rat at 2.5 mg/kg, iv by HPLC analysis; type: ADME, organism-based; design: dose 2.5 mg/kg, route intravenous, time infinity; conditions: in vivo; outline: as §6
[25] = Cmax in Sprague-Dawley rat at 200 mg/kg, po measured upto 24 hrs by HPLC analysis; type: ADME, organism-based; design: dose 200 mg/kg, route oral; conditions: in vivo; outline: as §6
[26] = Half life in Sprague-Dawley rat at 2.5 mg/kg, iv measured upto 24 hrs by HPLC analysis; type: ADME, organism-based; conditions: in vivo; outline: as §6
[27] = AUC (0 to infinity) in Sprague-Dawley rat at 50 mg/kg, po by HPLC analysis; type: ADME, organism-based; design: dose 50 mg/kg, time infinity, route oral; conditions: in vivo; outline: as §6
[28] = Oral bioavailability in Sprague-Dawley rat at 25 mg/kg measured upto 24 hrs by HPLC analysis; type: ADME, organism-based; conditions: in vivo; outline: as §6
[29] = Half life in Sprague-Dawley rat at 50 mg/kg, po measured upto 24 hrs by HPLC analysis; type: ADME, organism-based; conditions: in vivo; outline: as §6
[30] = Oral bioavailability in Sprague-Dawley rat at 200 mg/kg measured upto 24 hrs by HPLC analysis; type: ADME, organism-based; conditions: in vivo; outline: as §6
[31] = Half life in Sprague-Dawley rat at 25 mg/kg, po measured upto 24 hrs by HPLC analysis; type: ADME, organism-based; conditions: in vivo; outline: as §6
[32] = Tmax in Sprague-Dawley rat at 200 mg/kg, po measured upto 24 hrs by HPLC analysis; type: ADME, organism-based; conditions: in vivo; outline: as §6
[33] = Cmax in Sprague-Dawley rat at 25 mg/kg, po measured upto 24 hrs by HPLC analysis; type: ADME, organism-based; design: dose 25 mg/kg, route oral; conditions: in vivo; outline: as §6
[34] = molecular target: T2, Cytochrome P450 1A2 (Homo sapiens, UniProt P05177); assay: as §2; type: ADME
T2 sequence (P05177 whole entry): T1 sequence (P05177 whole entry)

[35] = AUC (0 to infinity) in Sprague-Dawley rat at 200 mg/kg, po by HPLC analysis; type: ADME, organism-based; design: dose 200 mg/kg, route oral, time infinity; conditions: in vivo; outline: as §6
[36] = AUC (0 to infinity) in Sprague-Dawley rat at 25 mg/kg, po by HPLC analysis; type: ADME, organism-based; design: dose 25 mg/kg, route oral, time infinity; conditions: in vivo; outline: as §6
[37] = Cmax in Sprague-Dawley rat at 50 mg/kg, po measured upto 24 hrs by HPLC analysis; type: ADME, organism-based; design: dose 50 mg/kg, route oral; conditions: in vivo; outline: as §6
[38] = molecular target: Cytochrome P450 2D6 (Homo sapiens, UniProt P10635); assay: as §3; type: ADME
[39] = Tmax in Sprague-Dawley rat at 50 mg/kg, po measured upto 24 hrs by HPLC analysis; type: ADME, organism-based; conditions: in vivo; outline: as §6
[40] = molecular target: Cytochrome P450 2C9 (Homo sapiens, UniProt P11712); assay: as §4; type: ADME
[41] = Tmax in Sprague-Dawley rat at 25 mg/kg, po measured upto 24 hrs by HPLC analysis; type: ADME, organism-based; conditions: in vivo; outline: as §6
[42] = molecular target: Cytochrome P450 3A4 (Homo sapiens, UniProt P08684); assay: as §5; type: ADME
[43] = Cmax in Sprague-Dawley rat at 2.5 mg/kg, iv measured upto 24 hrs by HPLC analysis; type: ADME, organism-based; design: dose 2.5 mg/kg, route intravenous; conditions: in vivo; outline: as §6
[44] = Half life in Sprague-Dawley rat at 200 mg/kg, po measured upto 24 hrs by HPLC analysis; type: ADME, organism-based; conditions: in vivo; outline: as §6

Chain of Voltage-gated inwardly rectifying potassium channel KCNH2 (Q12809 whole entry): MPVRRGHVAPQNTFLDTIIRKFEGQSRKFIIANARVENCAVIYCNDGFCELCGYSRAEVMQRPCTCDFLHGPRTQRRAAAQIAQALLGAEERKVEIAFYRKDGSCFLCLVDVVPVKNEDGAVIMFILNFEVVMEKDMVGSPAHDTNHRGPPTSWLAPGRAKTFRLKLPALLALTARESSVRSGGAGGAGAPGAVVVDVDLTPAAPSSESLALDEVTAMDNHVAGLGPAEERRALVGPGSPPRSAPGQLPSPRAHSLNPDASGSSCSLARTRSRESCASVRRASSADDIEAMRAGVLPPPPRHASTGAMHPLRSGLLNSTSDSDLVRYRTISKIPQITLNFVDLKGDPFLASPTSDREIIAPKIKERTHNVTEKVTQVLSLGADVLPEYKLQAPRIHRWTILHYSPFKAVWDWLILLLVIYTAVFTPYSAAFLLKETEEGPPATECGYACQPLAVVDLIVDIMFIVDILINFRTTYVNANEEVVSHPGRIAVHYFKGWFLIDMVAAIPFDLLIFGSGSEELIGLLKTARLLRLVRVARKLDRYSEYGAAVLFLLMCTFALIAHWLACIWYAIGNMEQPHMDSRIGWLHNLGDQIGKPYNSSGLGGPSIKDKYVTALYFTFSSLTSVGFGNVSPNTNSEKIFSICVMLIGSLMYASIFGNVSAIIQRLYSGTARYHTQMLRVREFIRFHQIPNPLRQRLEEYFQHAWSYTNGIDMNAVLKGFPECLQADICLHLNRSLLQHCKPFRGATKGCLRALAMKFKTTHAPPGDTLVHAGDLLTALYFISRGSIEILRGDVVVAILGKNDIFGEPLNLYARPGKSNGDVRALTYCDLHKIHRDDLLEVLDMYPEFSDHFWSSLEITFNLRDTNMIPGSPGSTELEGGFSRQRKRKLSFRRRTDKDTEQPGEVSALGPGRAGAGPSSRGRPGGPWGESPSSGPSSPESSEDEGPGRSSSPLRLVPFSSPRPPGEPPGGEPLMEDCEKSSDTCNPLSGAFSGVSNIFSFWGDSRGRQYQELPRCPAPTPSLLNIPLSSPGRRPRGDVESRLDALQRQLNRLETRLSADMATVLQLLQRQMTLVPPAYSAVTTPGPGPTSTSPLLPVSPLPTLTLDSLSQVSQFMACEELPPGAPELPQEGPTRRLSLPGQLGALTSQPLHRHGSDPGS
Chain of Cytochrome P450 2C19 (P33261 whole entry): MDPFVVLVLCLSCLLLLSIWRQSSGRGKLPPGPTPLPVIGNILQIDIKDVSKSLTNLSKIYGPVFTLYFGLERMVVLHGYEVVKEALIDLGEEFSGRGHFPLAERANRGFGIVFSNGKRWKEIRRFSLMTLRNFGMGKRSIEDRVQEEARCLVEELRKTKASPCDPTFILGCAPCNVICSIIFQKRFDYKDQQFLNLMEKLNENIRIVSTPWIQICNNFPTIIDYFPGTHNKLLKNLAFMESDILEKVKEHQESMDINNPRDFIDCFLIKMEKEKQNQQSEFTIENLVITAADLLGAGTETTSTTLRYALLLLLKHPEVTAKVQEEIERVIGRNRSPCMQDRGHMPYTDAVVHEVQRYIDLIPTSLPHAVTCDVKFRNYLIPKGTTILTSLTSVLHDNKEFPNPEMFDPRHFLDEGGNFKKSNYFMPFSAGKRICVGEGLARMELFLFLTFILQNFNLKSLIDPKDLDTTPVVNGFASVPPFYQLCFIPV
Chain of Cytochrome P450 2D6 (P10635 whole entry): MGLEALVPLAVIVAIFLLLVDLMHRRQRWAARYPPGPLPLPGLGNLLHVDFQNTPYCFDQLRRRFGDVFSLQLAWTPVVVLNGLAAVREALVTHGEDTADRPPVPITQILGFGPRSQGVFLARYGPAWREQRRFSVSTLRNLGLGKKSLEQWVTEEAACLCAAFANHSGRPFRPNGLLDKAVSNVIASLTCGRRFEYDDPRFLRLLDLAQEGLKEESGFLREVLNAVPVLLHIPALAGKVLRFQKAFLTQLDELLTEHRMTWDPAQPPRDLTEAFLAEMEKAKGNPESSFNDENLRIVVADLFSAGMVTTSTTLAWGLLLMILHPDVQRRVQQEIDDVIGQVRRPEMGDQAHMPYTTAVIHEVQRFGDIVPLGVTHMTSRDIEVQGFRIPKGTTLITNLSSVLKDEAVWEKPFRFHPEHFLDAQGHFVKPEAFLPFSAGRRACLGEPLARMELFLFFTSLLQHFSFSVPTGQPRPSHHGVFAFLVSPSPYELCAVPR
Chain of CYP2D6 (P10635 whole entry): as above
Chain of Cytochrome P450 2C9 (P11712 whole entry): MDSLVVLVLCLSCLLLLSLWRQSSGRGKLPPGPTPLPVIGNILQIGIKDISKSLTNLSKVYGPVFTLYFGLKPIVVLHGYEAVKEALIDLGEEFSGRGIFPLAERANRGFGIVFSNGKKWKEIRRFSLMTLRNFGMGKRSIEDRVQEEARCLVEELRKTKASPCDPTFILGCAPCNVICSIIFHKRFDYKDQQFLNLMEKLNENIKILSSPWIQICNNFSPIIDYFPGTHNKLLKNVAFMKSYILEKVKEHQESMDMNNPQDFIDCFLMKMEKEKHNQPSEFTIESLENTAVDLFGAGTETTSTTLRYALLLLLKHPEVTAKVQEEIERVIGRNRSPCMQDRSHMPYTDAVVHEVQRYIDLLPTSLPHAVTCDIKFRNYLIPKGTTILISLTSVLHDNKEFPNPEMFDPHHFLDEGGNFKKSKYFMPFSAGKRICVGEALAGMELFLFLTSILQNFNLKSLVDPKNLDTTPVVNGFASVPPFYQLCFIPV
Chain of CYP2C9 (P11712 whole entry): as above
Chain of Cytochrome P450 3A4 (P08684 whole entry): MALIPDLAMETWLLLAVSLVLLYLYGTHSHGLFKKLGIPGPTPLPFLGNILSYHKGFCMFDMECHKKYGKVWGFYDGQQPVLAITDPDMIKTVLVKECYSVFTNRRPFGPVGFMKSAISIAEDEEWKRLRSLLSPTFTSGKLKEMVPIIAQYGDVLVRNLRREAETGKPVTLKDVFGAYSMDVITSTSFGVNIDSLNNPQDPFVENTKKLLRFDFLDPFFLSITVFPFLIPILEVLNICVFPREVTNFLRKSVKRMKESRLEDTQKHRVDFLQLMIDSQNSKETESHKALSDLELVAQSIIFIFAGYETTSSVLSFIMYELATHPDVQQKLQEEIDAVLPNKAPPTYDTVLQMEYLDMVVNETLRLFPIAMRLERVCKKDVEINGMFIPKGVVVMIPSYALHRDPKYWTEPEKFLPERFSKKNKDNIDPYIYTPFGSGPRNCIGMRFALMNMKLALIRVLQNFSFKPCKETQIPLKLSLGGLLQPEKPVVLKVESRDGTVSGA
Chain of CYP3A4 (P08684 whole entry): as above

## CON=C1CCC(CN2CCN(c3nc(=O)c4cc(C(F)(F)F)cc([N+](=O)[O-])c4s3)CC2C)CC1 (stereo not given)
[1]
  MIC90: < 0.016 µg/mL
[2]
  CC50: > 64 µg/mL

## CCON=C1CCC(CN2CCN(c3nc(=O)c4cc(C(F)(F)F)cc([N+](=O)[O-])c4s3)CC2)CC1 (stereo not given)
[3]
  Activity: Non-Toxic
[4]
  IC50: > 10 µM
[1]
  MIC90: < 0.016 µg/mL
[5]
  inhibition at 32 µg/mL: 79%
[2]
  CC50: > 64 µg/mL
[6]
  Activity: 2 log10CFU
[7]
  Cmax: 15200 ng/mL
[8]
  Activity: 4.44 log10CFU
[9]
  Activity: Non-Toxic
[10]; hek293
  IC50: 38.9 µM
[11]
  Activity: Non-Toxic
[12]
  IC50: > 10 µM
[13]
  IC50: > 10 µM
[14]
  Activity: Non-Toxic
[15]
  AUC(0-inf): 40600 ng·h/mL
[16]
  MIC: > 32 µg/mL
[17]
  half-life: 2.29 h
[18]
  Tmax: 0.25 h
[19]
  IC50: > 10 µM
[20]
  IC50: > 10 µM
[21]
  MRT: 2.3 h
[22]
  Activity: Non-Toxic

## NNC(=O)c1ccncc1 [ISONIAZID]
[1]
  MIC90: 0.031 µg/mL (≈ 0.226 µM)
[6]
  Activity: 1.76 log10CFU

## O=c1nc(N2CCN(CC3CCCCC3)CC2)sc2c([N+](=O)[O-])cc(C(F)(F)F)cc12 [MACOZINONE]
[23]
  bioavailability: 10.2%
[24]
  AUC(0-inf): 1540 ng·h/mL
[25]
  Cmax: 804 ng/mL
[3]
  Activity: Non-Toxic
[4]
  IC50: 3.77 µM
[1]
  MIC90: < 0.016 µg/mL
[26]
  half-life: 1.64 h
[5]
  inhibition at 32 µg/mL: 78%
[2]
  CC50: > 64 µg/mL
[6]
  Activity: 2.65 log10CFU
[27]
  AUC(0-inf): 3120 ng·h/mL
[7]
  Cmax: 912 ng/mL
[28]
  bioavailability: 10.7%
[29]
  half-life: 4.86 h
[30]
  bioavailability: 3.82%
[9]
  Activity: Non-Toxic
[10]
  IC50: 102 µM
[31]
  half-life: 4.23 h
[11]
  Activity: Non-Toxic
[32]
  Tmax: 2.5 h
[33]
  Cmax: 463 ng/mL
[34]
  IC50: > 10 µM
[35]
  AUC(0-inf): 4720 ng·h/mL
[36]
  AUC(0-inf): 1600 ng·h/mL
[37]
  Cmax: 694 ng/mL
[38]
  IC50: > 10 µM
[14]
  Activity: Non-Toxic
[15]
  AUC(0-inf): 1660 ng·h/mL
[16]
  MIC: > 32 µg/mL
[17]
  half-life: 2.78 h
[18]
  Tmax: 0.25 h
[39]
  Tmax: 1.33 h
[40]
  IC50: > 10 µM
[41]
  Tmax: 0.91 h
[42]
  IC50: > 10 µM
[21]
  MRT: 3.17 h
[43]
  Cmax: 1440 ng/mL
[22]
  Activity: Non-Toxic
[44]
  half-life: 5.76 h
